Laboratory results from ChEMBL document CHEMBL1152671, “Structure-activity relationship studies of manzamine A: amidation of positions 6 and 8 of the beta-carboline moiety” (Bioorg Med Chem, 2009).
Converted amounts (≈) assume the structure as drawn. The source made the active and inactive calls.

Assays:
[1] = test system: Candida albicans
[2] = test system: Vero; assay: Cytotoxicity against african green monkey Vero cells up to 470 nM by neutral red assay; type: cell-based; conditions: chlorocebus sabaeus
[3] = test system: Cryptococcus neoformans; assay: Antifungal activity against Cryptococcus neoformans after 24 hrs by alamar blue assay; type: functional
[4] = test system: Aspergillus fumigatus; assay: Antifungal activity against Aspergillus fumigatus by modified NCCLS method; type: functional, organism-based
[5] = test system: Plasmodium falciparum; assay: Antimalarial activity against chloroquine-sensitive Plasmodium falciparum D6 infected in African green monkey (Cercopithecus aethiops) Vero cells assessed as parasite LDH activity after 72 hrs; type: functional, organism-based
[6] = test system: Mycobacterium intracellulare; assay: Antibacterial activity against Mycobacterium intracellular by alamar blue assay; type: functional, organism-based
[7] = test system: Pseudomonas aeruginosa; assay: Antibacterial activity against Pseudomonas aeruginosa by modified NCCLS method; type: functional, organism-based
[8] = test system: Mycobacterium intracellulare; assay: Antibacterial activity against Mycobacterium intracellular after 24 hrs by alamar blue assay; type: functional
[9] = test system: Mus musculus; assay: Toxicity in Swiss Webster mice (Mus musculus) infected with Plasmodium berghei NK65 at 30 mg/kg, perorally QD for 3 consecutive days administered 2 hrs after infection; type: organism-based; set-up: dose 30 mg/kg, route oral; conditions: in vivo, po
How it was run: (§1)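 Male Swiss Webster mice, 18–20 g, inoculated intraperitoneally with 2 × 10⁷ P. berghei NK-65 parasitized red blood cells taken from a donor mouse. Groups of 5 mice were dosed orally about 2 h post-infection, once daily on […], at 3.3, 10 or 30 mg/kg. Controls were vehicle and chloroquine 10 mg/kg. Mice were observed after each dose for toxicity signs. Parasitemia was read on Giemsa-stained tail-blood smears, with suppression on days 5 and 7 and cure defined as no parasitemia to day 28.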

[10] = test system: Aspergillus fumigatus
[11] = test system: Escherichia coli; assay: Antibacterial activity against Escherichia coli by modified NCCLS method; type: functional, organism-based
[12] = test system: Candida albicans; assay: Antifungal activity against Candida albicans by modified NCCLS method; type: functional, organism-based
[13] = test system: Plasmodium berghei; assay: Antimalarial activity against Plasmodium berghei NK65 infected in Swiss Webster mice (Mus musculus) assessed as inhibition of parasitaemia at 30 mg/kg, perorally daily for 3 consecutive days administered 2 hrs after infection measured on day 28 post infection; type: functional; conditions: route oral
How it was run: as §1

[14] = test system: Plasmodium falciparum; assay: Antimalarial activity against chloroquine-resistant Plasmodium falciparum W2 infected in African green monkey (Cercopithecus aethiops) (Cercopithecus aethiops) Vero cells assessed as parasite LDH activity after 72 hrs; type: functional, organism-based
[15] = test system: Cryptococcus neoformans; assay: Antifungal activity against Cryptococcus neoformans by modified NCCLS method; type: functional, organism-based
[16] = test system: Aspergillus fumigatus; assay: Antifungal activity against Aspergillus fumigatus after 24 hrs by alamar blue assay
[17] = test system: Candida albicans; assay: Antifungal activity against Candida albicans after 24 hrs by alamar blue assay
[18] = Therapeutic index, ratio of TC50 for african green monkey (Cercopithecus aethiops) Vero cells to IC50 for chloroquine-sensitive Plasmodium falciparum D6 infected in african green monkey (Cercopithecus aethiops) Vero cells; type: cell-based; conditions: read-out: TI
[19] = Therapeutic index, ratio of TC50 for african green monkey (Cercopithecus aethiops) Vero cells to IC50 for chloroquine-resistant Plasmodium falciparum W2 infected in african green monkey (Cercopithecus aethiops) Vero cells; type: cell-based; conditions: read-out: TI
[20] = Cryptococcus neoformans, read-out: IC50
[21] = Candida albicans, read-out: IC50

Row | Compound | MIC [1] | Activity [2] | MIC [3] | IC50 [4] | IC50 [5] | IC50 [6] | Activity [7] | MIC [8] | MIC [10] | Activity [11] | IC50 [12] | IC50 [14] | IC50 [15, 20] | also measured
1 | O=C(Nc1ccc2[nH]c3c(C4=C[C@@]5(O)CC/C=C\CCCCN6CC[C@@H]4[C@]4(C[C@@H]7/C=C\CCCCN7[C@H]45)C6)nccc3c2c1)C1CCCCC1 [6-CYCLOHEXAMIDOMANZAMINE A] | inactive | Non-toxic | inactive | Not Active | 34 nM | 1260 nM | inactive | 1.86 µM (≈ 1.25 µg/mL) | inactive | inactive | Not Active | 53 nM | 22300 nM | Activity [9]: Non-toxic; inhibition in vivo at 30 mg/kg [13]: 24%
2 | CC(=O)Nc1cccc2c1[nH]c1c(C3=C[C@@]4(O)CC/C=C\CCCCN5CC[C@@H]3[C@]3(C[C@@H]6/C=C\CCCCN6[C@H]34)C5)nccc12 [8-ACETAMIDOMANZAMINE A] | inactive | Non-toxic | inactive | Not Active | 182 nM | 1650 nM | inactive | 2.06 µM (≈ 1.25 µg/mL) | inactive | inactive | Not Active | 231 nM | 33400 nM | 
3 | O=C(Nc1cccc2c1[nH]c1c(C3=C[C@@]4(O)CC/C=C\CCCCN5CC[C@@H]3[C@]3(C[C@@H]6/C=C\CCCCN6[C@H]34)C5)nccc12)C1CCCCC1 [8-CYCLOHEXAMIDOMANZAMINE A] | inactive | Non-toxic | inactive | Not Active | 950 nM | 11100 nM | inactive | 14.8 µM (≈ 10 µg/mL) | inactive | inactive | Not Active | 995 nM |  | IC50 [15]: Not Active
4 | CC(C)C(=O)Nc1cccc2c1[nH]c1c(C3=C[C@@]4(O)CC/C=C\CCCCN5CC[C@@H]3[C@]3(C[C@@H]6/C=C\CCCCN6[C@H]34)C5)nccc12 [8-ISOBUTAMIDOMANZAMINE A] | inactive | Non-toxic | inactive | Not Active | 158 nM | 1030 nM | inactive | 1.97 µM (≈ 1.25 µg/mL) | inactive | inactive | Not Active | 205 nM | 3160 nM | 
5 | CCCC(=O)Nc1cccc2c1[nH]c1c(C3=C[C@@]4(O)CC/C=C\CCCCN5CC[C@@H]3[C@]3(C[C@@H]6/C=C\CCCCN6[C@H]34)C5)nccc12 [8-N-BUTAMIDOMANZAMINE A] | inactive | Non-toxic | inactive | Not Active | 35 nM | 868 nM | inactive | 1.97 µM (≈ 1.25 µg/mL) | inactive | inactive | Not Active | 121 nM | 23700 nM | 
6 | CCCCCC(=O)Nc1cccc2c1[nH]c1c(C3=C[C@@]4(O)CC/C=C\CCCCN5CC[C@@H]3[C@]3(C[C@@H]6/C=C\CCCCN6[C@H]34)C5)nccc12 [8-N-HEXAMIDOMANZAMINE A] | inactive | Non-toxic | inactive | Not Active | 32 nM | 30 nM | inactive | 0.468 µM (≈ 0.31 µg/mL) | inactive | inactive | Not Active | 65 nM | 3780 nM | Activity [9]: Non-toxic; inhibition in vivo at 30 mg/kg [13]: 62%
7 | CCCCCCC(=O)Nc1cccc2c1[nH]c1c(C3=C[C@@]4(O)CC/C=C\CCCCN5CC[C@@H]3[C@]3(C[C@@H]6/C=C\CCCCN6[C@H]34)C5)nccc12 [8-N-OCTAMIDOMANZAMINE A] | inactive | Non-toxic | 29 µM (≈ 19.6 µg/mL) | Not Active | 55 nM | 508 nM | inactive | 1.81 µM (≈ 1.23 µg/mL) | inactive | inactive | Not Active | 43 nM | 1010 nM | 
8 | CCCCC(=O)Nc1cccc2c1[nH]c1c(C3=C[C@@]4(O)CC/C=C\CCCCN5CC[C@@H]3[C@]3(C[C@@H]6/C=C\CCCCN6[C@H]34)C5)nccc12 [8-N-PENTAMIDOMANZAMINE A] | inactive | Non-toxic | inactive | Not Active | 53 nM | 695 nM | inactive | 0.973 µM (≈ 0.63 µg/mL) | inactive | inactive | Not Active | 49 nM | 4630 nM | 
9 | CC(C)(C)C(=O)Nc1cccc2c1[nH]c1c(C3=C[C@@]4(O)CC/C=C\CCCCN5CC[C@@H]3[C@]3(C[C@@H]6/C=C\CCCCN6[C@H]34)C5)nccc12 [8-PIVALAMIDOMANZAMINE A] | inactive | Non-toxic | inactive | Not Active | 170 nM | 540 nM | inactive | 0.973 µM (≈ 0.63 µg/mL) | inactive | inactive | Not Active | 232 nM |  | IC50 [15]: Not Active
10 | C[C@@H]1[C@H](O)[C@@H](C)/C=C/C=C/C=C/C=C/C=C/C=C/C=C/[C@H](O[C@@H]2O[C@H](C)[C@@H](O)[C@H](N)[C@@H]2O)C[C@@H]2O[C@](O)(C[C@@H](O)C[C@@H](O)[C@H](O)CC[C@@H](O)C[C@@H](O)CC(=O)O[C@H]1C)C[C@H](O)[C@H]2C(=O)O [AMPHOTERICIN B] |  |  | 2.71 µM (≈ 2.5 µg/mL) |  |  |  |  |  |  |  |  |  | 920 nM | IC50 ([4]; Aspergillus fumigatus, read-out: IC50): 1620 nM; MIC [16]: 2.7 µM (≈ 2.5 µg/mL); MIC [17]: 1.35 µM (≈ 1.25 µg/mL); IC50 [12, 21]: 487 nM
11 | O[C@]12C=C(c3nccc4c3[nH]c3ccccc34)[C@@H]3CCN(CCCC/C=C\CC1)C[C@@]31C[C@@H]3/C=C\CCCCN3[C@H]12 [MANZAMINE A] | inactive |  |  |  | 8 nM |  |  |  |  |  |  | 11 nM | 1850 nM | selectivity ratio [18]: 44; selectivity ratio [19]: 25; IC50 [12, 21]: 3660 nM
